Columns and labels:
[1] = Partition coefficient (logD); format: physicochemical; settings: octanol/water
[2] = biological target: T1, GABA-A receptor; alpha-3/beta-3/gamma-2 (Homo sapiens, UniProt P18507+P28472+P34903); test: Binding affinity by displacement of [3H]Ro-151788 from recombinant human gamma-aminobutyric-acid A receptor alpha3,beta3,gamma2 stably expressed in L cells; format: cell-based
T1 sequence (P18507 whole entry): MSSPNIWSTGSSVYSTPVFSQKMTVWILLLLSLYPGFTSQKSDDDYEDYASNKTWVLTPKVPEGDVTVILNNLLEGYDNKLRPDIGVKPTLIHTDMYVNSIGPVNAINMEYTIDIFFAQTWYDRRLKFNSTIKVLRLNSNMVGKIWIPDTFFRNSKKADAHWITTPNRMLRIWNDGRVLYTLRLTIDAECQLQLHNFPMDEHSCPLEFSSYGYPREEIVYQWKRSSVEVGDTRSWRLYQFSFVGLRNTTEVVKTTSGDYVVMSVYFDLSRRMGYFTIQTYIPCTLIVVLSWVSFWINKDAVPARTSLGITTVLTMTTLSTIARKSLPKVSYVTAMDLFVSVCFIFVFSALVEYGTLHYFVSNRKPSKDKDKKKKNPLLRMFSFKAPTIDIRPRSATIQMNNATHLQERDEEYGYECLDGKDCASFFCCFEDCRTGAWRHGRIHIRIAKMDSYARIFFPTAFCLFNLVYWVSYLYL
T1 sequence (P28472 whole entry): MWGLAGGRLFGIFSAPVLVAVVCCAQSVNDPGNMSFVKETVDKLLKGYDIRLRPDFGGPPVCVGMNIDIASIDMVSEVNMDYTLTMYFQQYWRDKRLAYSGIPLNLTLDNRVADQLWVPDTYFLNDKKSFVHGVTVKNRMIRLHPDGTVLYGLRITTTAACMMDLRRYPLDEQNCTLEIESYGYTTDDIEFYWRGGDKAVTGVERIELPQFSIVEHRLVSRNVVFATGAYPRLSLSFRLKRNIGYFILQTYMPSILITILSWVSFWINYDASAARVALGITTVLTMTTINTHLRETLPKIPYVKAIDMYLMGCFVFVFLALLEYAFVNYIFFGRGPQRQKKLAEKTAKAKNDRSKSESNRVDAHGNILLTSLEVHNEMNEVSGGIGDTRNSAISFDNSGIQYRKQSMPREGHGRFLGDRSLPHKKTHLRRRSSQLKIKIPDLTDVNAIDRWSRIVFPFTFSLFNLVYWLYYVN
T1 sequence (P34903 whole entry): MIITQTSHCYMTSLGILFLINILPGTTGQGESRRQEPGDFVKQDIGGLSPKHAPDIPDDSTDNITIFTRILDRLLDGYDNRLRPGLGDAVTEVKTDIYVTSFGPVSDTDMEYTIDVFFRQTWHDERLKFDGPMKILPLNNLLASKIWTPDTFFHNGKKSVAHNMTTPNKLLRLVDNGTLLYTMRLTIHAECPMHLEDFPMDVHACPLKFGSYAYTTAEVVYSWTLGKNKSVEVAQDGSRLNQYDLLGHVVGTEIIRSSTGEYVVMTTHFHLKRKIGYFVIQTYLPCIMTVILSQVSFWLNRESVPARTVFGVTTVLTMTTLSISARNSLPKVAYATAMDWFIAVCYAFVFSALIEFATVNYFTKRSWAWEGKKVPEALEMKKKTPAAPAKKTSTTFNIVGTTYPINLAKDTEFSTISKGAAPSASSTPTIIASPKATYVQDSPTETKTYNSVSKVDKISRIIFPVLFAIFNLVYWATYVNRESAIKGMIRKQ
In short: (§1)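 Competition binding against [3H]Ro15-1788 on cloned human α1/α2/α3/α5 β3γ2S receptors stably expressed in L(tk-) cells. Six to eight test concentrations spaced in half-log steps. Ki given as mean (SEM), n = 3-5, reported to two significant figures.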

[3] = Maximum concentration at a dose of 2.0 mg/kg; format: ADME, organism-based; set-up: dose 2 mg/kg; settings: in vivo
[4] = biological target: T2, GABA-A receptor; alpha-5/beta-3/gamma-2 (Homo sapiens, UniProt P18507+P28472+P31644); test: Displacement of [3H]Ro-151788 from human GABA-A receptor alpha-5-beta-3-gamma-2 subunits expressed in L(tk-) cells; format: cell-based; in short: as §1
T2 sequence (P18507 whole entry): T1 sequence (P18507 whole entry)
T2 sequence (P28472 whole entry): T1 sequence (P28472 whole entry)
T2 sequence (P31644 whole entry): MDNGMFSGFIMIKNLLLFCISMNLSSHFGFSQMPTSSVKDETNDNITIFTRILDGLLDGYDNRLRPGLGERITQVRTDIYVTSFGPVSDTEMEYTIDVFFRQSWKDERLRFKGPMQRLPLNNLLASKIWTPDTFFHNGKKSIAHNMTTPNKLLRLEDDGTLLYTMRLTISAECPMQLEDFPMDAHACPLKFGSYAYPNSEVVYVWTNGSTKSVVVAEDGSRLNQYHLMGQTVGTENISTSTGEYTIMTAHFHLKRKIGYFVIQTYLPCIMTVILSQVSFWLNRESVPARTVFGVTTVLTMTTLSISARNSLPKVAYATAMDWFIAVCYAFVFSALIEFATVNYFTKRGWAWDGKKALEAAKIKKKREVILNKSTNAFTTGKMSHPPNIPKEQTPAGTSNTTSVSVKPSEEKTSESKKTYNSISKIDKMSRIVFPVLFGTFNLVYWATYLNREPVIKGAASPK

[5] = Clp at a dose of 2.0 mg/kg; format: ADME, organism-based; set-up: dose 2 mg/kg; settings: in vivo
[6] = Vdss at a dose of 2.0 mg/kg; format: ADME, organism-based; set-up: dose 2 mg/kg; settings: in vivo, read-out: Vdss
[7] = Maximum time at a dose of 2.0 mg/kg; format: ADME, organism-based; set-up: dose 2 mg/kg; settings: in vivo
[8] = Oral bioavailability at a dose of 2.0 mg/kg; format: ADME, organism-based; settings: eutheria, in vivo
[9] = half life at a dose of 2.0 mg/kg; format: ADME, organism-based; set-up: dose 2 mg/kg; settings: in vivo
[10] = Clp at a dose of 1.5 mg/kg; format: ADME, organism-based; set-up: dose 1.5 mg/kg; settings: in vivo
[11] = Half life at a dose of 1.5 mg/kg; format: ADME, organism-based; set-up: dose 1.5 mg/kg; settings: in vivo
[12] = Maximum concentration at a dose of 1.5 mg/kg; format: ADME, organism-based; set-up: dose 1.5 mg/kg; settings: in vivo
[13] = Vdss at a dose of 1.5 mg/kg; format: ADME, organism-based; set-up: dose 1.5 mg/kg; settings: in vivo, read-out: Vdss
[14] = biological target: T2, GABA-A receptor; alpha-5/beta-3/gamma-2; test: Inhibition of [3H]Ro-151788 binding to human GABA A receptor (alpha-5-beta-3-gamma-2) stably expressed in L(tk-) cells.; format: cell-based; in short: as §1
[15] = Log D was evaluated; format: physicochemical; settings: octanol/water
[16] = Oral bioavailability at a dose of 1.5 mg/kg; format: ADME, organism-based; settings: eutheria, in vivo
[17] = Maximum time at a dose of 1.5 mg/kg; format: ADME, organism-based; set-up: dose 1.5 mg/kg; settings: in vivo

| logD [1] | Ki [2] | Cmax [3] | Ki [4] | Clp [5] | Vd [6] | Tmax [7] | bioavailability [8] | half-life [9] | Clp [10] | half-life [11] | Cmax [12] | Vd [13] | Ki [14] | logD [15] | bioavailability [16] | Tmax [17] | SMILES |
| --- | --- | --- | --- | --- | --- | --- | --- | --- | --- | --- | --- | --- | --- | --- | --- | --- | --- |
| 3.6 | 3.4 nM | 83 ng/mL | 320 nM | 44 mL/min/kg | 3.3 L/kg | 18 min | 25% | 102 min | – | – | – | – | – | – | – | – | COc1ccc(-c2cc(-c3nc(C)cs3)c(=O)n(C)c2-c2ccncc2)cc1 |
| – | 4.1 nM | – | – | – | – | – | – | – | 35 mL/min/kg | 66 min | 170 ng/mL | 2.5 L/kg | 330 nM | 2.7 | 65% | 30 min | COc1ccc(-c2cc(-c3nc(C)cs3)c(=O)n(C)c2-c2ccnnc2)cc1 |
